Bioassay records from PubChem.
Sampled rows, rich in hits. Any-hit rate of the full collection: about 1.3%.
SKN-1 inh – suppressors of acrylamide-induced Pgst-4::GFP reporter in worms, primary screen, SKN-1 inhibitor project, whole organism, uHTS, GFP/RFP fluorescence ratio, strain VP596. AID 624304, 2012. 0.49% of 360,000 active. inhibition, % at 21.8 µM. C. elegans VP596 Pgst-4::GFP/RFP ratio, 24 h;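 active means interference check ratio from 0.5 to 1.5 plus GFP to RFP signal ratio inhibition reaching or exceeding a fixed threshold, cut at about 30% in these data, passing the limit was not always enough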
MT1-MMP act inh – blockers of MT1-MMP proenzyme processing, primary screen, HT1080 RFP-PRO-GFP cells, GFP/RFP fluorescence. GFP/RFP ratio fluorescence, overnight; percent of plate control window, DMSO zero. AID 651647, 2012. 0.061% of 360,000 active. Matrix metalloproteinase-14 (Homo sapiens), P50281. GFP/RFP ratio change, % at 20 µM;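 active means GFP/RFP ratio change of at least 30% with cell ATP level not reduced by more than half and red fluorescence within 50% of control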
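Material – HT1080 RFP-PRO-GFP cells · Control set – DMSO wells and RFP-L50D-GFP cells · Incubation – overnight cell settling, then overnight compound exposure, 37 °C, 5% CO2 · Compound dosing – single-point 20 µM compound, 1% DMSO · Read-out – GFP/RFP fluorescence ratio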
iPSC survival up – enhancers of single-cell hiPSC survival, primary screen, ATPlite luminescence; 100% = ROCK inhibitor wells, 0% = DMSO; survival enhancement, % at 20 µM; 0.044% of 360,000 active; AID 602274, 2012; in the data active means survival enhancement above about 18%;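 further: cells exposed to compounds for 16 hours before the ATP read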
DAGLB inhibitor – DAGLB lipase inhibitors, primary screen, biochemical, fluorescence, HTS. HEK293T DAGLB membrane lysate, EnzChek fluorogenic substrate. inhibition, % at 5.17 µM. 0.059% of 340,000 active. Diacylglycerol lipase-beta (Homo sapiens), Q8NCG7; in the data active means inhibition above about 34%;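 further: 0% = enzyme with vehicle and 100% = wells lacking enzyme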
Target sequence (Q8NCG7 whole entry, looked up): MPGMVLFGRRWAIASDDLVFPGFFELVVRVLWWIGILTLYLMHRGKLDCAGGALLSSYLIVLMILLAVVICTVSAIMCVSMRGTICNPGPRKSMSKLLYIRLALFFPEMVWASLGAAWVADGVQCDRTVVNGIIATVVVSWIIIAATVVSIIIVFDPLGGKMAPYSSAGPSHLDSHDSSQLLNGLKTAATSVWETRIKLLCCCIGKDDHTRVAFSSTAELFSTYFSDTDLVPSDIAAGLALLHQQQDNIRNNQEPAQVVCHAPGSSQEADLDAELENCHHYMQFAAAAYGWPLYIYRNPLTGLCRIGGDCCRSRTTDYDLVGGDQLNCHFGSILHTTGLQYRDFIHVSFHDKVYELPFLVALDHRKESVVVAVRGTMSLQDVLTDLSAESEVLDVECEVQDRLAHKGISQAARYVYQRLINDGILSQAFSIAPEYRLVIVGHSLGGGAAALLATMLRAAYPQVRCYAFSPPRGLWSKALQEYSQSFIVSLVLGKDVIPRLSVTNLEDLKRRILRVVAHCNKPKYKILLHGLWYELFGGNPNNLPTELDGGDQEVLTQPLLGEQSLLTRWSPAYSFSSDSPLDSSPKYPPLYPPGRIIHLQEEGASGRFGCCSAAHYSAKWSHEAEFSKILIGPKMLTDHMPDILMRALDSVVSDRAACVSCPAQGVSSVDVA
FAS-TE inh – FAS thioesterase domain inhibitors, primary screen, biochemical, fluorescence intensity, uHTS; Fatty acid synthase (Homo sapiens), P49327; recombinant FAS-TE, OMFH fluorogenic substrate, fluorescence endpoint; inhibition, % at 15 µM; 0.67% of 360,000 active;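 active means compounds whose normalised, plate-corrected inhibition of enzyme fluorescence in the single-dose primary screen is 50% or more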;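 further: 0% = DMSO with enzyme and 100% = substrate without enzyme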
FAS-TE conf – FAS thioesterase domain inhibitors, confirmation, biochemical, fluorescence intensity, single concentration | shares compounds with FAS-TE inh | recombinant FAS-TE, OMFH fluorogenic substrate | inhibition, % at 15 µM | 45% of 2,300 active | AID 624325, 2012;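 active means compounds inhibiting the enzyme by at least 50% at 15 µM in any one of the replicates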;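 further: 0% = enzyme with DMSO only and 100% = wells lacking enzyme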
* = called active by the depositor; x = no result given.

SMILES	SKN-1 inh	MT1-MMP act inh	iPSC survival up	DAGLB inhibitor	FAS-TE inh	FAS-TE conf
CCOC1=C2[C@@H](CN(S(=O)(=O)c3ccc(C)cc3)[C@H]2c2ccc(Cl)cc2)[C@H]2C(=O)N(c3ccccc3)C(=O)[C@H]2C1	15.4	6.0	-0.3	x	62.0*	39.8
O=C(Nc1ccc2c(c1)OCCO2)C(CCc1ccccc1)N1CCC(Cc2ccccc2)CC1 (centres undefined)	-5.2	-0.8	-0.8	x	14.3	x
O=[N+]([O-])c1ccc(Cl)c(S(=O)(=O)Nc2ccc(-c3ccc(N4CCCC4)nn3)cc2)c1	14.4	3.6	0.2	7.3	66.7*	27.4*
Cc1ccc(C(=O)c2cnc3cc4c(cc3c2S(=O)(=O)c2ccccc2)OCCO4)cc1	3.5	-10.5	-1.8	-9.1	71.5*	21.3
CCCc1cc(=O)[nH]c(SCC(=O)N(C)C2CCCCC2)n1	13.5	6.6	-0.1	3.1	-5.3	x
Cc1cc(S(=O)(=O)ON2C(=O)c3ccccc3C2=O)ccc1F	-1.1	-1.7	-0.5	-0.6	82.2*	79.2*
COc1ccc([N+](=O)[O-])cc1NC(=O)C(C)OC(=O)/C=C/c1ccco1 (centres undefined)	2.2	3.6	-0.1	-0.3	62.4*	59.1*
CC(C)OC(=O)/C(C#N)=C/c1cn(C)c2ccccc12	19.7	-1.3	-0.7	-5.8	52.2*	49.4*
COc1ccc(S(=O)(=O)N(C(=O)c2ccncc2)c2ccc3oc4c(c3c2)CCCC4)cc1	8.0	-5.4	0.3	0.6	59.6*	25.5
COc1ccc(CC(=O)Nc2nc(OCC(F)(F)F)cnc2-c2ccc(Cl)cc2Cl)cc1	24.3	-2.9	6.2	x	10.9	x
CC(=O)Nc1ccc(-c2ccnc3c2CC(C(=O)NCC2CCOCC2)O3)cc1 (centres undefined)	6.1	-3.9	-2.2	x	-9.3	x
COc1ccc(C2=C(C=C(C#N)C#N)C(c3ccccc3C)c3ccccc3O2)cc1OC (centres undefined)	2.2	-7.0	-1.2	-1.0	69.2*	17.9
C/C(=N/NC(=O)CNC(=O)c1cccnc1)c1ccc(Cl)c(Cl)c1	16.9	-0.7	-1.0	0.1	7.7	x
O=C1OCCN1c1c(-c2ccccc2)c(-c2cccs2)nc2c(-c3ccccc3)cccc12	3.4	4.9	1.4	-6.3	52.0*	28.5
O=C(CNc1ccccc1)N/N=C/c1cc([N+](=O)[O-])ccc1N1CCCC1	-7.2	0.1	2.2	4.0	52.3*	28.7
O=C(Cn1cc([N+](=O)[O-])ccc1=O)N1CCc2ccccc2C1	0.3	2.8	-0.4	-0.7	67.0*	69.1*
O=C(Nc1cccc(S(=O)(=O)NC2=NCCCCC2)c1)c1cc(-c2ccc(Cl)cc2)nc2ccccc12	9.8	-4.2	-0.1	-4.6	57.3*	26.5
O=C(Sc1nnc(-c2ccccc2)o1)N1c2ccccc2Sc2ccccc21	7.0	4.6	-1.2	10.2	59.7*	28.4*
CC1CCCN(C(=O)COC(=O)c2cc([N+](=O)[O-])ccc2N2CCOCC2)C1 (centres undefined)	5.4	4.7	0.8	0.5	81.3*	83.6*
C/C(=N\NC(=O)c1ccncc1)c1cc2ccccc2oc1=O	-3.5	-1.9	-3.6	1.5	-7.6	x
Nc1cc2c(cc1C(=O)c1ccccc1)OCCO2	1.1	7.4	-1.4	1.5	-0.1	x
Cc1ccc2ncccc2c1	-0.6	0.7	-0.7	0.7	0.2	x
O=S(=O)(c1cccc(-c2csc(-c3cccnc3)n2)c1)N1CCOCC1	3.0	-5.6	0.2	0.1	7.8	x
CC(=O)Nc1ccc(NC(=O)Cn2nc([N+](=O)[O-])c(Br)c2C)cc1	8.8	-1.2	-0.1	-2.1	3.8	x
C[C@@H](NC(=O)[C@@H]1CCCN1C(=O)[C@@H]1CCCN1C(=O)c1ccc(Cl)cc1)c1ccccc1	-8.9	5.7	-0.7	x	-9.9	x
SMILES	SKN-1 inh	MT1-MMP act inh	iPSC survival up	DAGLB inhibitor	FAS-TE inh	FAS-TE conf
O=C(CCn1c(=O)c2ccccc2n(Cc2cccc([N+](=O)[O-])c2)c1=O)N1CCc2ccccc2C1	15.8	1.1	-1.0	0.3	86.6*	47.1*
C[C@H](CO)N1C[C@H](C)[C@@H](CN(C)C(=O)NC2CCCCC2)Oc2c(NC(=O)Nc3ccc4c(c3)OCO4)cccc2C1=O	4.7	2.0	-2.6	0.2	81.8*	85.3*
CN1CCN(c2ncnc3c2ncn3[C@H]2CN(Cc3ccc(C(=O)O)cc3)C[C@@H](CO)O2)CC1	2.8	-4.9	0.8	x	0.7	x
CC(C)(C)c1ccc(/C=C2\CCn3c2nc2cc(C(=O)O)ccc2c3=O)cc1	3.2	11.9	-0.9	-3.1	84.0*	87.7*
Cc1noc(C)c1C(=O)OC(C)C(=O)Nc1ccc([N+](=O)[O-])cc1C(F)(F)F (centres undefined)	3.9	3.2	6.8	-2.6	-0.6	x
Cc1nc2ccc([N+](=O)[O-])cc2c(=O)n1Cc1ccc(Br)cc1	1.6	0.2	-0.5	-0.2	93.0*	62.9*
Cc1c(Br)c([N+](=O)[O-])nn1CC(=O)Nc1ccc(C(C)C)cc1	-3.0	2.0	-0.5	-9.0	73.4*	59.0*
O=C(Cc1ccccc1)NCC(=O)Nc1ccccc1Br	3.0	0.1	0.5	-0.8	-1.9	x
Cc1c(Br)c([N+](=O)[O-])nn1CCCC(=O)N1CCN(c2ccccc2)CC1	-2.6	-1.3	1.2	-3.0	54.2*	42.7*
Cc1nc2ccc([N+](=O)[O-])cc2c(=O)n1Cc1ccccc1Br	7.6	5.1	1.1	-6.7	71.0*	29.2
O=S1(=O)N[C@@H](c2ccccc2)COc2cc(Br)ccc21	20.0	0.3	1.9	-2.2	2.6	x
N#Cc1c(N)[nH]c(C(=O)c2ccccc2)c1-c1ccc(Cl)cc1	-29.9	4.8	-1.0	x	66.7*	60.5*
